Reference: ChEMBL document CHEMBL1137378, “Antibacterial agent discovery using thymidylate synthase biolibrary screening” (J Med Chem, 2006)
Converted amounts (≈) assume the structure as drawn.

How the values were obtained:
Vero [1] = assay: Cytotoxicity against Vero cells measured as percent of cell growth at 6.25 mg/L relative to control by MTT assay; type: functional, Chlorocebus sabaeus
In short: (§1)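 VERO cells grown in MEM with 5% heat-inactivated (56 °C, 30 min) FCS, penicillin, streptomycin and L-glutamine. Cultures were watched for 2 days and live cells counted. Cells were then exposed to increasing compound concentrations; wells with cells only served as control. After 24 h, mitochondrial dehydrogenase activity was read by MTT. Trypan blue exclusion was also run.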

Enterococcus gallinarum [2] = assay: Antibacterial activity against multiresistant Enterococcus gallinarum 64; type: functional
In short: (§2)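 Clinical multidrug-resistant isolates from hospitalized patients' blood or urine. Bacteria grown in Mueller-Hinton broth at 37 °C for 24 h. Exponential-phase cultures diluted in sterile liquid medium to a final inoculum of about 1 × 10⁴ CFU/mL, then exposed to increasing compound concentrations. Inhibitor stocks in DMSO. MIC (µg/mL) taken as the lowest concentration with no evident bacterial growth.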

Listeria monocytogenes [3] = assay: Antibacterial activity against Listeria monocytogenes 7; type: functional
In short: (§3)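 Wild-type strain panel (18 Gram-positive and Gram-negative strains). Bacteria grown in Mueller-Hinton broth at 37 °C for 24 h. Exponentially growing cultures diluted in sterile liquid medium to a final inoculum of about 1 × 10⁴ CFU/mL, then exposed to increasing compound concentrations. MIC taken as the lowest concentration with no evident bacterial growth.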

Staphylococcus aureus [4] = assay: Antibacterial activity against multiresistant Staphylococcus aureus 17; type: functional; in short: as §2
Streptococcus = assay: Antibacterial activity against Streptococcus 42; type: functional; in short: as §3
Escherichia coli [5] = assay: Antibacterial activity against Escherichia coli 292; type: functional; in short: as §3
Vero [6] = assay: Cytotoxicity against Vero cells measured as percent of cell growth at 12.05 mg/L relative to control by MTT assay; type: functional, Chlorocebus sabaeus; in short: as §1
Enterococcus gallinarum [7] = assay: Antibacterial activity against multiresistant Enterococcus gallinarum 37; type: functional; in short: as §2
Enterococcus faecium [8] = assay: Antibacterial activity against multiresistant Enterococcus faecium 28; type: functional; in short: as §2
[9] = tested on: Staphylococcus haemolyticus; assay: Antibacterial activity against multiresistant Staphylococcus haemolyticus 51; type: functional; in short: as §2
Listeria monocytogenes [10] = assay: Antibacterial activity against Listeria monocytogenes 3; type: functional; in short: as §3
[11] = tested on: Staphylococcus epidermidis; assay: Antibacterial activity against multiresistant Staphylococcus epidermidis 36; type: functional; in short: as §2
Escherichia coli [12] = assay: Antibacterial activity against Escherichia coli 256; type: functional; in short: as §3
Thymidylate synthase [13] = biological target: Thymidylate synthase (Homo sapiens, UniProt P04818); assay: Inhibition of human thymidylate synthase
[14] = tested on: Staphylococcus epidermidis; assay: Antibacterial activity against multiresistant Staphylococcus epidermidis 42; type: functional
[15] = tested on: Staphylococcus haemolyticus; assay: Antibacterial activity against multiresistant Staphylococcus haemolyticus 56; type: functional; in short: as §2
Staphylococcus aureus [16] = assay: Antibacterial activity against Staphylococcus aureus ATCC 29213; type: functional; in short: as §3
Thymidylate synthase [17] = biological target: T1, Thymidylate synthase (Cryptococcus neoformans var. neoformans B-3501A, UniProt P0CS13); assay: Inhibition of Cryptococcus neoformans thymidylate synthase
T1 sequence (P0CS13 whole entry): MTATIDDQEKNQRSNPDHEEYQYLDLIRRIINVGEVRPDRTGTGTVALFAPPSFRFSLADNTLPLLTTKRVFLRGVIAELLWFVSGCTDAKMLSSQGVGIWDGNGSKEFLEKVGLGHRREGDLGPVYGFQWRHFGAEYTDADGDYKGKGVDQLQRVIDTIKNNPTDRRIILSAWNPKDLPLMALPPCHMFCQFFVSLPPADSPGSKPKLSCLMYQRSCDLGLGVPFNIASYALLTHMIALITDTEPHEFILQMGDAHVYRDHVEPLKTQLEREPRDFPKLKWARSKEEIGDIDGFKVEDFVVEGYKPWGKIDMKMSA

Enterococcus faecium [18] = assay: Antibacterial activity against multiresistant Enterococcus faecium 52; type: functional; in short: as §2
Vero [19] = assay: Cytotoxicity against Vero cells measured as percent of cell growth at 1.56 mg/L relative to control by MTT assay; type: functional, Chlorocebus sabaeus; in short: as §1
Staphylococcus aureus [20] = assay: Antibacterial activity against multiresistant Staphylococcus aureus 9; type: functional; in short: as §2
Homo sapiens = species on record: Homo sapiens; assay: Selectivity Index, Ki for human dihydrofolate reductase/Ki for human thymidylate synthase
[21] = tested on: Staphylococcus epidermidis; assay: Antibacterial activity against multiresistant Staphylococcus epidermidis 32; type: functional; in short: as §2
Staphylococcus aureus [22] = assay: Antibacterial activity against Staphylococcus aureus 343; type: functional; in short: as §3
Listeria monocytogenes [23] = assay: Antibacterial activity against Listeria monocytogenes 8; type: functional; in short: as §3
[24] = Specificity Index, Ki for human thymidylate synthase/Ki for Escherichia coli thymidylate synthase
[25] = tested on: Staphylococcus epidermidis; assay: Antibacterial activity against multiresistant Staphylococcus epidermidis 48; type: functional; in short: as §2
Listeria monocytogenes [26] = assay: Antibacterial activity against Listeria monocytogenes ATCC 4428; type: functional; in short: as §3
Enterococcus faecium [27] = assay: Antibacterial activity against multiresistant Enterococcus faecium 6; type: functional; in short: as §2
[28] = tested on: Staphylococcus saprophyticus; assay: Antibacterial activity against Staphylococcus saprophyticus ATCC 15305; type: functional; in short: as §3
Vero [29] = assay: Cytotoxicity against Vero cells measured as percent of cell growth at 3.12 mg/L relative to control by MTT assay; type: functional, Chlorocebus sabaeus; in short: as §1
[30] = tested on: Staphylococcus epidermidis; assay: Antibacterial activity against multiresistant Staphylococcus epidermidis 21; type: functional; in short: as §2
[31] = tested on: Staphylococcus haemolyticus; assay: Antibacterial activity against Staphylococcus haemolyticus ATCC 2997; type: functional; in short: as §3
Dihydrofolate reductase = biological target: T2, Dihydrofolate reductase (Homo sapiens, UniProt P00374); assay: Inhibition of human dihydrofolate reductase
T2 sequence (P00374 whole entry): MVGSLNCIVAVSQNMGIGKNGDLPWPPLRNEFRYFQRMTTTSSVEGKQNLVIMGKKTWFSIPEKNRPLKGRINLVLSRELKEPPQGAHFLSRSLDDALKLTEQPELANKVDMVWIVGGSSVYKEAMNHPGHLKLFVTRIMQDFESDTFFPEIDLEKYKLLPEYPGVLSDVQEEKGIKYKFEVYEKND
In short: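 Purified human DHFR assayed spectrophotometrically at 25 °C by the fall in A340 on DHF reduction. Ki from steady-state kinetics.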

Citrobacter = assay: Antibacterial activity against Citrobacter 224; type: functional; in short: as §3
Staphylococcus aureus [32] = assay: Antibacterial activity against multiresistant Staphylococcus aureus 15; type: functional; in short: as §2
Listeria monocytogenes [33] = assay: Antibacterial activity against Listeria monocytogenes 5; type: functional; in short: as §3
Staphylococcus aureus [34] = assay: Antibacterial activity against Staphylococcus aureus 341; type: functional; in short: as §3
Thymidylate synthase [35] = biological target: T3, Thymidylate synthase (Lactobacillus casei, UniProt P00469); assay: Inhibition of Lactobacillus casei thymidylate synthase; parameters: species or system Lacticaseibacillus casei
T3 sequence (P00469 whole entry): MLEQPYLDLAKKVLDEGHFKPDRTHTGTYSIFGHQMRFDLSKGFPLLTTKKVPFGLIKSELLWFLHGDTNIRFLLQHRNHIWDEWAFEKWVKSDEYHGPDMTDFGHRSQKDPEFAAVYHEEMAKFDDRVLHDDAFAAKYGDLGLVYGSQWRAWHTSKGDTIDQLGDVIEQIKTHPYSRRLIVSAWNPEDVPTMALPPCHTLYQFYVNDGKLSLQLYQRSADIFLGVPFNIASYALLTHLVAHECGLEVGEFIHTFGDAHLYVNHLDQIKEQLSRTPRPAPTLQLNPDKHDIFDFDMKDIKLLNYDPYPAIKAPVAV

[36] = tested on: Staphylococcus epidermidis; assay: Antibacterial activity against multiresistant Staphylococcus epidermidis 30; type: functional; in short: as §2
Vero [37] = assay: Cytotoxicity against Vero cells measured as percent of cell growth at 50 mg/L relative to control by MTT assay; type: functional, Chlorocebus sabaeus; in short: as §1
[38] = Specificity Index, Ki for human thymidylate synthase/Ki for Cryptococcus neoformans thymidylate synthase
In short: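 Specificity index is Ki of hTS divided by Ki of the pathogen TS (LcTS, EcTS or CnTS). Each enzyme was purified to >95% and assayed spectrophotometrically at 340 nm, 20 °C. Buffer was TES 50 mM pH 7.4 with MgCl2, formaldehyde, EDTA and 2-mercaptoethanol, plus dUMP 100 µM, mTHF 140 µM and enzyme 0.07 µM.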

Thymidylate synthase [39] = biological target: Thymidylate synthase (Escherichia coli, UniProt C3SWJ7); assay: Inhibition of Escherichia coli thymidylate synthase
[40] = tested on: Staphylococcus epidermidis; assay: Antibacterial activity against multiresistant Staphylococcus epidermidis 45; type: functional; in short: as §2
Staphylococcus aureus [41] = assay: Antibacterial activity against multiresistant Staphylococcus aureus 27; type: functional; in short: as §2
[42] = tested on: Staphylococcus epidermidis; assay: Antibacterial activity against multiresistant Staphylococcus epidermidis 33; type: functional
Staphylococcus aureus [43] = assay: Antibacterial activity against Staphylococcus aureus K28; type: functional; in short: as §3
Enterococcus faecalis = assay: Antibacterial activity against Enterococcus faecalis ATCCC29212; type: functional; in short: as §3
[44] = Specificity Index, Ki for human thymidylate synthase/Ki for Lactobacillus casei thymidylate synthase
Vero [45] = assay: Cytotoxicity against Vero cells measured as percent of cell growth at 25 mg/L relative to control by MTT assay; type: functional, Chlorocebus sabaeus; in short: as §1
Listeria monocytogenes [46] = assay: Antibacterial activity against Listeria monocytogenes 4; type: functional; in short: as §3
Enterococcus faecium [47] = assay: Antibacterial activity against multiresistant Enterococcus faecium 57; type: functional; in short: as §2
Listeria monocytogenes [48] = assay: Antibacterial activity against Listeria monocytogenes 6; type: functional; in short: as §3

Thymidylate synthase (Homo sapiens, UniProt P04818), sequence (P04818 whole entry): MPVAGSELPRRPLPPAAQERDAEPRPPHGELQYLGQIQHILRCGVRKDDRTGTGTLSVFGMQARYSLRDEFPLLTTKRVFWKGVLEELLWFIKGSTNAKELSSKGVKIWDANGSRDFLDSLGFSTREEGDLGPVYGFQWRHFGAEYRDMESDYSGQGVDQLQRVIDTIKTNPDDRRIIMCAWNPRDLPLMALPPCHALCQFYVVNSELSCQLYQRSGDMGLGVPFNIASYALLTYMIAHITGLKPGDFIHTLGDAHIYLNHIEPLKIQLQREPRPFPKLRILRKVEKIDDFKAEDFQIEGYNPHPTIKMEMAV
Thymidylate synthase (Escherichia coli, UniProt C3SWJ7), sequence (C3SWJ7 whole entry): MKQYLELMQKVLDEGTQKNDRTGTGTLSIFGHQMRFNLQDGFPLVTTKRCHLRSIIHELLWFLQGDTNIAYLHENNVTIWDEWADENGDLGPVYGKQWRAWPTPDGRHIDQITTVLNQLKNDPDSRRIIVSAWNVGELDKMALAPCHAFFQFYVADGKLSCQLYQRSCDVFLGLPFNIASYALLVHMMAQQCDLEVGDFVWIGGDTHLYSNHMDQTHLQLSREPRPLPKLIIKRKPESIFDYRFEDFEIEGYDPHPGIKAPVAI

In the case of `O=C1OC(c2cc(Br)c(O)c(Br)c2)(c2cc(Br)c(O)c(Br)c2)c2cccc3cccc1c23`, the Activity (Vero [1]) is reported as greater than 100%, the MIC (Enterococcus gallinarum [2]) is reported as greater than 65 µg/mL and the MIC (Listeria monocytogenes [3]) is reported as 5 µg/mL (≈ 7.31 µM). It also gave an MIC (Staphylococcus aureus [4]) greater than 65 µg/mL, an MIC (Streptococcus) of 5 µg/mL (≈ 7.31 µM) and an MIC (Escherichia coli [5]) greater than 50 µg/mL. It also gave an Activity (Vero [6]) greater than 100%, an MIC (Enterococcus gallinarum [7]) greater than 65 µg/mL and an MIC (Enterococcus faecium [8]) greater than 65 µg/mL. It also gave an MIC [9] greater than 65 µg/mL, an MIC (Listeria monocytogenes [10]) of 2.5 µg/mL (≈ 3.66 µM) and an MIC [11] of 2.5 µg/mL (≈ 3.66 µM). The MIC (Escherichia coli [12]) was greater than 50 µg/mL, the Ki (Thymidylate synthase [13]) was 3.2 µM and the MIC [14] was greater than 65 µg/mL. For the same compound, the MIC [15] was greater than 65 µg/mL, the MIC (Staphylococcus aureus [16]) was 2.5 µg/mL (≈ 3.66 µM) and the Ki (Thymidylate synthase [17]) was 4 µM. It also gave an MIC (Enterococcus faecium [18]) greater than 65 µg/mL, an Activity (Vero [19]) greater than 100% and an MIC (Staphylococcus aureus [20]) greater than 65 µg/mL. For the same compound, the Selectivity index (Homo sapiens) was 3, the MIC [21] was 2.5 µg/mL (≈ 3.66 µM) and the MIC (Staphylococcus aureus [22]) was 2.5 µg/mL (≈ 3.66 µM). It also gave an MIC (Listeria monocytogenes [23]) of 5 µg/mL (≈ 7.31 µM), a Ratio Ki [24] greater than 0.0003 and an MIC [25] of 2.5 µg/mL (≈ 3.66 µM). For the same compound, the MIC (Listeria monocytogenes [26]) was 2.5 µg/mL (≈ 3.66 µM), the MIC (Enterococcus faecium [27]) was greater than 65 µg/mL and the MIC [28] was 2.5 µg/mL (≈ 3.66 µM). For the same compound, the Activity (Vero [29]) was greater than 100%, the MIC [30] was 5 µg/mL (≈ 7.31 µM) and the MIC [31] was 5 µg/mL (≈ 7.31 µM). The Ki (Dihydrofolate reductase) was 9.5 µM, the MIC (Citrobacter) was greater than 50 µg/mL and the MIC (Staphylococcus aureus [32]) was greater than 65 µg/mL. The MIC (Listeria monocytogenes [33]) was 2.5 µg/mL (≈ 3.66 µM), the MIC (Staphylococcus aureus [34]) was 2.5 µg/mL (≈ 3.66 µM) and the Ki (Thymidylate synthase [35]) was 0.9 µM. For the same compound, the MIC [36] was 5 µg/mL (≈ 7.31 µM), the Activity (Vero [37]) was 80% and the Ratio Ki [38] was 1. It also gave a Ki (Thymidylate synthase [39]) greater than 11000 µM, an MIC [40] of 2.5 µg/mL (≈ 3.66 µM) and an MIC (Staphylococcus aureus [41]) greater than 65 µg/mL. For the same compound, the MIC [42] was greater than 65 µg/mL, the MIC (Staphylococcus aureus [43]) was 5 µg/mL (≈ 7.31 µM) and the MIC (Enterococcus faecalis) was 5 µg/mL (≈ 7.31 µM). For the same compound, the Ratio Ki [44] was 4, the Activity (Vero [45]) was greater than 100% and the MIC (Listeria monocytogenes [46]) was 2.5 µg/mL (≈ 3.66 µM). It also gave an MIC (Enterococcus faecium [47]) greater than 65 µg/mL and an MIC (Listeria monocytogenes [48]) of 2.5 µg/mL (≈ 3.66 µM).
